Source: article PMC7145530 (Nucleic Acids Research, 2019)
Read-outs that look alike come from different tables or passages of the source.

What was measured:
ALKBH3 [1] = target: T1, ALKBH3 (Homo sapiens, UniProt Q96Q83); test: Demethylation assay by direct detection of formaldehyde; assay type: biochemical; settings: ferrozine 1 mM or succinate 5 mM; ALKBH3 0.2 μM, RAD51C 4.0 μM
T1 sequence (Q96Q83 1-286): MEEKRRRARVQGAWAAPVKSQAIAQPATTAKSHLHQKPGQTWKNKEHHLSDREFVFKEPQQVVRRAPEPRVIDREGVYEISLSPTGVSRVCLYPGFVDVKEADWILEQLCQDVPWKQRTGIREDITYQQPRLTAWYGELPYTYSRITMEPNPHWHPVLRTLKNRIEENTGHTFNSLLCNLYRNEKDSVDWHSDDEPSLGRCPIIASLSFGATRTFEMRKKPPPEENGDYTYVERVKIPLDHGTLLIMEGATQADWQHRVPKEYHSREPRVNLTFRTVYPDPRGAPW

ALKBH3 [2] = target: T1, ALKBH3; test: Isothermal titration calorimetry; assay type: binding; settings: ITC, 25°C; 1 mM peptide into 15 μM ALKBH3
ALKBH3 [3] = target: T1, ALKBH3; test: Yeast two-hybrid with ALKBH3; assay type: binding; settings: strain pJ69-4A; growth on dropout plates and lacZ reporter
Method in brief: (§1)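 Full-length ALKBH2 or ALKBH3 fused to Gal4 binding domain (pGBKT7) was co-transformed with Gal4 activation domain (pACT2) fusions of RAD51, RAD51B, RAD51C, RAD51D, XRCC2 or XRCC3, or empty vectors. Transformants were selected on SD -Leu -Trp plates at 30°C for 2–3 days, then spotted on -His (triple) or -His -Ade (quadruple) dropout plates. lacZ was scored qualitatively by X-gal filter assay.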

ALKBH2 = test: Yeast two-hybrid with ALKBH2; assay type: binding, human; settings: strain pJ69-4A; growth on dropout plates and lacZ reporter
Method in brief: as §1

[4] = target: T2, His-tagged RAD51C (HIS-RAD51C) (human, UniProt O43502 1-376); test: pull-down
T2 sequence (looked up): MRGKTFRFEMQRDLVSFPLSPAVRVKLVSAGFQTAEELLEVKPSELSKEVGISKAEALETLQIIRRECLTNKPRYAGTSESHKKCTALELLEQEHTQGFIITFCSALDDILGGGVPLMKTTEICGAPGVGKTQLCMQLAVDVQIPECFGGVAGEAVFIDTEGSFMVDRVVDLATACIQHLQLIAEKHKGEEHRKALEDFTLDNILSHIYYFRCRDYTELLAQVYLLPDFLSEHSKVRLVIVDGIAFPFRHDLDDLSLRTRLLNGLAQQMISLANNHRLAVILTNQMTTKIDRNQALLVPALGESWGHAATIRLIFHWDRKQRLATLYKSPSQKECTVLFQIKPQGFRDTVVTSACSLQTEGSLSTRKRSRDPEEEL

ALKBH3 [5] = target: T1, ALKBH3; test: Steady-state; assay type: biochemical; settings: 3′-tailed DNA 0.6–9.6 μM, ALKBH3 0.2 μM, RAD51C or RAD51CΔ42–52 4 μM, FDH-coupled
ALKBH3 [6] = target: T1, ALKBH3; settings: ssDNA substrate; cited from earlier work
[7] = target: T3, ALKBH3 protein (recombinant, used for ITC) (human, UniProt Q96Q83 1-286); test: ITC
T3 sequence (looked up): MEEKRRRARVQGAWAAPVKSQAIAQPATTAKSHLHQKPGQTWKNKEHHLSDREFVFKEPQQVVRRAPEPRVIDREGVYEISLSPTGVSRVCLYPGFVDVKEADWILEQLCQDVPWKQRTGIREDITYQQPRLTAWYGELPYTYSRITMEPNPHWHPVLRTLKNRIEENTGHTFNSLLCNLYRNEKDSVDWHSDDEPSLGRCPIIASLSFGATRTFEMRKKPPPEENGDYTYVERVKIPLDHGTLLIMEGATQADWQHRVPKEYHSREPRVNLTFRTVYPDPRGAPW

RAD51C = test: Yeast two-hybrid of ALKBH3 fragments with RAD51C; assay type: binding, human; settings: ALKBH3 fragments (pGBKT7) with pACT2-RAD51C
Method in brief: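 Yeast co-transformed with Gal4 binding-domain (pGBKT7) and activation-domain constructs were plated on SD −Leu −Trp at 30°C for 2–3 days. HIS and ADE2 reporters were scored by spotting onto −Leu −Trp −His or −Leu −Trp −His −Ade plates. lacZ was checked qualitatively by X-gal filter assay.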

## O=S(=O)([O-])c1ccc(-c2nnc(-c3ccccn3)nc2-c2ccc(S(=O)(=O)[O-])cc2)cc1.[Na+].[Na+] [ferrozine, reference compound]
ALKBH3 [1]
  inhibition of ALKBH3 with RAD51C present: presence of RAD51C could not alleviate the inhibitory effect of ferrozine and succinate

## O=C(O)CCC(=O)O [succinate, reference compound]
ALKBH3 [1]
  inhibition of ALKBH3 with RAD51C present: presence of RAD51C could not alleviate the inhibitory effect of ferrozine and succinate

## QTAEELLEV [p33–41]
ALKBH3 [2]
  binding to ALKBH3: failed to bind ALKBH3 under these conditions

## RAD51: human recombinase RAD51
ALKBH3 [3]
  yeast two-hybrid interaction with ALKBH3: not with RAD51
ALKBH2
  yeast two-hybrid interaction with ALKBH2: could not detect any interaction

B1: ΔNTD: remaining amino acid residues (67–376) of RAD51C (protein)
chain: ECLTNKPRYAGTSESHKKCTALELLEQEHTQGFIITFCSALDDILGGGVPLMKTTEICGAPGVGKTQLCMQLAVDVQIPECFGGVAGEAVFIDTEGSFMVDRVVDLATACIQHLQLIAEKHKGEEHRKALEDFTLDNILSHIYYFRCRDYTELLAQVYLLPDFLSEHSKVRLVIVDGIAFPFRHDLDDLSLRTRLLNGLAQQMISLANNHRLAVILTNQMTTKIDRNQALLVPALGESWGHAATIRLIFHWDRKQRLATLYKSPSQKECTVLFQIKPQGFRDTVVTSACSLQTEGSLSTRKRSRDPEEEL
modifications: left off: Gal4 activation domain, end not stated, kept
ALKBH3 [3]
  yeast two-hybrid interaction with ALKBH3: completely abrogated the interaction

B2: GST-ALKBH3 fusion protein (natural protein, human, UniProt Q96Q83 1-286, looked up)
chain: MEEKRRRARVQGAWAAPVKSQAIAQPATTAKSHLHQKPGQTWKNKEHHLSDREFVFKEPQQVVRRAPEPRVIDREGVYEISLSPTGVSRVCLYPGFVDVKEADWILEQLCQDVPWKQRTGIREDITYQQPRLTAWYGELPYTYSRITMEPNPHWHPVLRTLKNRIEENTGHTFNSLLCNLYRNEKDSVDWHSDDEPSLGRCPIIASLSFGATRTFEMRKKPPPEENGDYTYVERVKIPLDHGTLLIMEGATQADWQHRVPKEYHSREPRVNLTFRTVYPDPRGAPW
[4]
  binding result: binds

B3: ALKBH3: human oxidative demethylase ALKBH3, tag-less recombinant (protein)
chain: MEEKRRRARVQGAWAAPVKSQAIAQPATTAKSHLHQKPGQTWKNKEHHLSDREFVFKEPQQVVRRAPEPRVIDREGVYEISLSPTGVSRVCLYPGFVDVKEADWILEQLCQDVPWKQRTGIREDITYQQPRLTAWYGELPYTYSRITMEPNPHWHPVLRTLKNRIEENTGHTFNSLLCNLYRNEKDSVDWHSDDEPSLGRCPIIASLSFGATRTFEMRKKPPPEENGDYTYVERVKIPLDHGTLLIMEGATQADWQHRVPKEYHSREPRVNLTFRTVYPDPRGAPW
modifications: left off: Gal4 DNA-binding domain, end not stated, kept
ALKBH3 [5]
  Km: 1.4 µM
ALKBH3 [6]
  Km: 1.9 µM
  kcat/KM: 14500 M⁻¹ s⁻¹

## KPSELSKEVGI [synthetic peptide p42–52 of RAD51C]
[7]
  Kd: 4 µM
  stoichiometry N: 1

B4: RAD51CΔ19–32 (protein)
chain: MRGKTFRFEMQRDLVSFPQTAEELLEVKPSELSKEVGISKAEALETLQIIRRECLTNKPRYAGTSESHKKCTALELLEQEHTQGFIITFCSALDDILGGGVPLMKTTEICGAPGVGKTQLCMQLAVDVQIPECFGGVAGEAVFIDTEGSFMVDRVVDLATACIQHLQLIAEKHKGEEHRKALEDFTLDNILSHIYYFRCRDYTELLAQVYLLPDFLSEHSKVRLVIVDGIAFPFRHDLDDLSLRTRLLNGLAQQMISLANNHRLAVILTNQMTTKIDRNQALLVPALGESWGHAATIRLIFHWDRKQRLATLYKSPSQKECTVLFQIKPQGFRDTVVTSACSLQTEGSLSTRKRSRDPEEEL
modifications: left off: Gal4 activation domain, end not stated, kept
ALKBH3 [3]
  yeast two-hybrid interaction with ALKBH3: remained unaffected

B5: RAD51C-NTD: NTD consisting of 1–66 amino acid residues (protein)
chain: MRGKTFRFEMQRDLVSFPLSPAVRVKLVSAGFQTAEELLEVKPSELSKEVGISKAEALETLQIIRR
modifications: left off: Gal4 activation domain, end not stated, kept
ALKBH3 [3]
  yeast two-hybrid interaction with ALKBH3: robust interaction

B6: RAD51CΔ33–41 (protein)
chain: MRGKTFRFEMQRDLVSFPLSPAVRVKLVSAGFKPSELSKEVGISKAEALETLQIIRRECLTNKPRYAGTSESHKKCTALELLEQEHTQGFIITFCSALDDILGGGVPLMKTTEICGAPGVGKTQLCMQLAVDVQIPECFGGVAGEAVFIDTEGSFMVDRVVDLATACIQHLQLIAEKHKGEEHRKALEDFTLDNILSHIYYFRCRDYTELLAQVYLLPDFLSEHSKVRLVIVDGIAFPFRHDLDDLSLRTRLLNGLAQQMISLANNHRLAVILTNQMTTKIDRNQALLVPALGESWGHAATIRLIFHWDRKQRLATLYKSPSQKECTVLFQIKPQGFRDTVVTSACSLQTEGSLSTRKRSRDPEEEL
modifications: left off: Gal4 activation domain, end not stated, kept
ALKBH3 [3]
  yeast two-hybrid interaction with ALKBH3: partially affected

B7: RAD51CΔ1–18 (protein)
chain: LSPAVRVKLVSAGFQTAEELLEVKPSELSKEVGISKAEALETLQIIRRECLTNKPRYAGTSESHKKCTALELLEQEHTQGFIITFCSALDDILGGGVPLMKTTEICGAPGVGKTQLCMQLAVDVQIPECFGGVAGEAVFIDTEGSFMVDRVVDLATACIQHLQLIAEKHKGEEHRKALEDFTLDNILSHIYYFRCRDYTELLAQVYLLPDFLSEHSKVRLVIVDGIAFPFRHDLDDLSLRTRLLNGLAQQMISLANNHRLAVILTNQMTTKIDRNQALLVPALGESWGHAATIRLIFHWDRKQRLATLYKSPSQKECTVLFQIKPQGFRDTVVTSACSLQTEGSLSTRKRSRDPEEEL
modifications: left off: Gal4 activation domain, end not stated, kept
ALKBH3 [3]
  yeast two-hybrid interaction with ALKBH3: remained unaffected

B8: RAD51CΔ53–66 (protein)
chain: MRGKTFRFEMQRDLVSFPLSPAVRVKLVSAGFQTAEELLEVKPSELSKEVGIECLTNKPRYAGTSESHKKCTALELLEQEHTQGFIITFCSALDDILGGGVPLMKTTEICGAPGVGKTQLCMQLAVDVQIPECFGGVAGEAVFIDTEGSFMVDRVVDLATACIQHLQLIAEKHKGEEHRKALEDFTLDNILSHIYYFRCRDYTELLAQVYLLPDFLSEHSKVRLVIVDGIAFPFRHDLDDLSLRTRLLNGLAQQMISLANNHRLAVILTNQMTTKIDRNQALLVPALGESWGHAATIRLIFHWDRKQRLATLYKSPSQKECTVLFQIKPQGFRDTVVTSACSLQTEGSLSTRKRSRDPEEEL
modifications: left off: Gal4 activation domain, end not stated, kept
ALKBH3 [3]
  yeast two-hybrid interaction with ALKBH3: remained unaffected

B9: ALKBH3 (amino acids 175–286): C-terminal segment of ALKBH3 (protein)
chain: SLLCNLYRNEKDSVDWHSDDEPSLGRCPIIASLSFGATRTFEMRKKPPPEENGDYTYVERVKIPLDHGTLLIMEGATQADWQHRVPKEYHSREPRVNLTFRTVYPDPRGAPW
modifications: left off: Gal4 DNA-binding domain, end not stated, kept
RAD51C
  yeast two-hybrid interaction with RAD51C: interacted with RAD51C
